From PubChem BioAssay AID624020 (Broad Institute, 2012)
Calls of active or inactive are those of the source.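 Rule for the calls: active = fitted curve reaching 35% inhibition at both 405 and 600 nm absorbance, in duplicate, within twice the top valid dose; inactive = the rest, including signal rising instead of falling.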

system: not listed separately; test: bacterial growth inhibition with EDDHA chelator – absorbance 405 nm, dry powder, set 3, pyoverdine/PvdQ inhibitor project, dose response (AID 624020); settings: P. aeruginosa growth + EDDHA, pyoverdine absorbance 405 nm; at 50 µM (top of the series)
Outline: (§1)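 Test system: Pseudomonas aeruginosa strain ATCC 15692, whole bacteria / Buffer or medium: succinate M9 medium, pH 7.0, with 2 µM iron chelator EDDHA / Reagent: EDDHA, 2 µM final / Doses: threefold compound dilution series from 10 mM stock / Times: Bacteria-compound culture for 24–30 h at 37 °C, humidified / Technique: pyoverdine absorbance, 405 nm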

SMILES	activity change, negative = inhibition
N#Cc1cccc(C(C#N)c2ccc(Cl)cc2Cl)n1 (centres undefined)	-0.74% (inactive)
N#Cc1ccc(C(C#N)c2ccc(Cl)cc2Cl)nc1 (centres undefined)	4.54% (inactive)
N#CC(c1cccc(C(F)(F)F)n1)c1ccc(Cl)cc1F (centres undefined)	-4.42% (inactive)
N#CC(CC1CC1)c1ccc(Cl)cc1 (centres undefined)	3.25% (inactive)
N#CC(c1cccc(C(F)(F)F)n1)c1ccccc1OC(F)(F)F (centres undefined)	7.17% (inactive)
CCCC(C#N)c1ccc(Cl)cc1 (centres undefined)	-9% (inactive)
N#CC(c1cccc(Cl)n1)c1ccc(Cl)cc1Cl (centres undefined)	0.286% (inactive)
CCCCC(C#N)c1ccc(C(F)(F)F)cc1 (centres undefined)	16.2% (inactive)
N#CC(c1cccc(Cl)n1)c1ccccc1OC(F)(F)F (centres undefined)	-0.322% (inactive)
N#CC(c1ccc(C(F)(F)F)cc1)c1cccc(C(F)(F)F)n1 (centres undefined)	20.5% (inactive)
CC(C#N)(c1ccc(Cl)cc1)c1ccc(C(F)(F)F)cn1 (centres undefined)	9.6% (inactive)
N#CC(c1ccc(Cl)cc1)c1ccc(Cl)cn1 (centres undefined)	-3.9% (inactive)
N#CC(c1ccc(C(F)(F)F)cc1)c1cccc(Cl)n1 (centres undefined)	17.5% (inactive)
N#CC(c1ccc(Cl)cc1)c1ccc(C(F)(F)F)c(Cl)n1 (centres undefined)	-1.44% (inactive)
N#CC(c1ccc(C(F)(F)F)cc1)c1ccc(C(F)(F)F)c(Cl)n1 (centres undefined)	20.8% (inactive)
CCCCC(C#N)c1ccc(F)cc1 (centres undefined)	8.04% (inactive)
Cc1ccc(C(C#N)c2ccc(Cl)cc2)nc1 (centres undefined)	7.58% (inactive)
N#CC(c1ccc(C(F)(F)F)c(Cl)n1)c1ccccc1OC(F)(F)F (centres undefined)	-1.95% (inactive)

SMILES	activity change, negative = inhibition
N#Cc1ccc(C(C#N)c2ccc(Cl)cc2)nc1 (centres undefined)	5.84% (inactive)
Cc1ccc(C(C#N)c2ccc(F)cc2)nc1C#N (centres undefined)	4.87% (inactive)
Cc1cccc(C(C#N)c2ccc(Cl)cc2)n1 (centres undefined)	14% (inactive)
CCCCC(C#N)c1ccc(Cl)cc1 (centres undefined)	-10.7% (inactive)
CCCCC(C#N)c1ccccc1OC(F)(F)F (centres undefined)	-1.21% (inactive)
N#Cc1cccc(C(C#N)c2ccc(Cl)cc2)n1 (centres undefined)	3.83% (inactive)
N#CC(c1ccc(C(F)(F)F)c(Cl)n1)c1ccc(Cl)cc1F (centres undefined)	2.37% (inactive)
N#Cc1cccc(C(C#N)c2ccccc2OC(F)(F)F)n1 (centres undefined)	4.22% (inactive)
N#CC(c1ccc(Cl)cc1Cl)c1ncccc1Cl (centres undefined)	13% (inactive)
N#CC(c1ccc(Cl)cc1)c1ccc(C(F)(F)F)cn1 (centres undefined)	8.01% (inactive)
CCCCC(C#N)c1ccc(Cl)cc1Cl (centres undefined)	14.9% (inactive)
N#Cc1cccc(C(C#N)c2ccc(Cl)cc2F)n1 (centres undefined)	7.99% (inactive)
Cc1ccc(C(C#N)c2ccc(Cl)cc2)nc1C#N (centres undefined)	5.29% (inactive)
COc1cccc(C(C#N)c2ccc(F)cc2)n1 (centres undefined)	9.45% (inactive)
CCCCC(C#N)c1ccc(Cl)cc1F (centres undefined)	15.6% (inactive)
CC(C)CC(C#N)c1ccc(Cl)cc1 (centres undefined)	3.56% (inactive)
Cc1ccc(C(C#N)c2ccccc2OC(F)(F)F)nc1C#N (centres undefined)	9.74% (inactive)

system: P. aeruginosa growth + EDDHA, pyoverdine absorbance 405 nm; test: as above; settings: not given
Outline: as §1

SMILES	AC35
N#CC(c1ccc(F)cc1)c1cccc(C(F)(F)F)n1 (centres undefined)	44.8 µM
N#CC(c1ccc(C(F)(F)F)c(Cl)n1)c1ccc(Cl)cc1Cl (centres undefined)	> 50 µM (inactive)
N#CC(c1ccc(Cl)cc1)c1cccc(C(F)(F)F)n1 (centres undefined)	16.8 µM
N#CC(c1ccc(Cl)cc1)c1cccc(Cl)n1 (centres undefined)	33.5 µM
